Laboratory results as given in ChEMBL document CHEMBL1275402, “Virtual screening to identify novel antagonists for the G protein-coupled NK3 receptor” (J Med Chem, 2010).

Target: T1, Neuromedin-K receptor (Homo sapiens, UniProt P29371)
T1 sequence (P29371 whole entry): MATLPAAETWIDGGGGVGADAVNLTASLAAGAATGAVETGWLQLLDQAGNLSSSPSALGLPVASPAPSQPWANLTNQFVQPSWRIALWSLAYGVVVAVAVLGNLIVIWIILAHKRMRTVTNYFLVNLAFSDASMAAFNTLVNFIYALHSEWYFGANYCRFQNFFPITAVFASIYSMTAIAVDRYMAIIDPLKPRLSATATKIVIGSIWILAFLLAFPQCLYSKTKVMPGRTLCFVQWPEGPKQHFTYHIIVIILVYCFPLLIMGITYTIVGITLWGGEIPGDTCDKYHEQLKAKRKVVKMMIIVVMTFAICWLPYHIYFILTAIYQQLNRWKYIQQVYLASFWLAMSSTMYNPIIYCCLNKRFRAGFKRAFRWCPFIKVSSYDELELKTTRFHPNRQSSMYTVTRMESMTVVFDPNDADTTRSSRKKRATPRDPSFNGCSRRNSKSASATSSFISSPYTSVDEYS
Experiment: Antagonist activity against human NK3 receptor expressed in CHO cells assessed as inhibition of senktide-induced increase of intracellular calcium level after 10 mins by fluorescent plate-reader analysis relative to control
Settings: not given

Compound | IC50 [nM]
CC(NC(=O)c1cc(-c2ccccc2)nc2ccccc12)c1ccccc1 (configuration not stated) | 2200
CCC(NC(=O)c1cc(-c2ccccc2)nc2ccccc12)c1ccccn1 (configuration not stated) | 900

Target: T1, Neuromedin-K receptor
Experiment: Antagonist activity against human NK3 receptor expressed in HEK293 cells assessed as inhibition of MePhe7-NKB-induced increase of intracellular calcium level by fluorescent plate-reader analysis
Format: functional, cell-based
Settings: in the assay text read “CHO cells” for “HEK293 cells”
How it was run: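 Calcium responses to 50 nM MePhe7-NKB were measured across increasing antagonist concentrations, and IC50 was derived from the concentration-response curve.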

Compound | IC50 [nM]
CC(NC(=O)c1cc(-c2ccccc2)nc2ccccc12)c1ccccc1 (configuration not stated) | 9900
CCC(NC(=O)c1cc(-c2ccccc2)nc2ccccc12)c1ccccn1 (configuration not stated) | 1400

Target: T2, Neuromedin-K receptor (Homo sapiens) (UniProt P29371)
T2 sequence (whole entry): T1 sequence (P29371 whole entry)
Experiment: not given
Settings: CHO

Compound | Ks [nM]
CC(=O)N(C)C1(c2ccccc2)CCN(CCC[C@]2(c3ccc(Cl)c(Cl)c3)CCCN(C(=O)c3ccccc3)C2)CC1 | 1

Target: T1, Neuromedin-K receptor
Experiment: biochemical
Settings: not given

Compound | Ki [nM] | IC50 [nM]
CNC(=O)C(NC(=O)c1cc(-c2ccccc2)nc2ccccc12)c1ccccc1 (configuration not stated) | 501 | –
CC(NC(=O)c1cc(-c2ccccc2)nc2ccccc12)c1ccccc1 (configuration not stated) | 251 | 33.5
CCCc1c(-c2ccccc2)nc2ccccc2c1C(=O)NC(CC)c1ccccc1 (configuration not stated) | 12.6 | –
O=C(NC(c1ccccc1)C(F)(F)F)c1cc(-c2ccccc2)nc2ccccc12 (configuration not stated) | 501 | –
CCC(NC(=O)c1c(N)c(-c2ccc(F)cc2)nc2ccccc12)c1ccccc1 (configuration not stated) | 7.94 | –
CCC(NC(=O)c1c(-c2ccccc2)c(-c2ccccc2)nc2ccccc12)c1ccccc1 (configuration not stated) | 50.1 | –
CCCC(NC(=O)c1cc(-c2ccccc2)nc2ccccc12)c1ccccc1 (configuration not stated) | 50.1 | –
CCCCC(NC(=O)c1cc(-c2ccccc2)cc2ccccc12)c1ccccc1 (configuration not stated) | 158 | –
CC(=O)C(NC(=O)c1cc(-c2ccccc2)nc2ccccc12)c1ccccc1 (configuration not stated) | 25.1 | –
O=C(NC(Cc1ccccc1)c1ccccc1)c1cc(-c2ccccc2)nc2ccccc12 (configuration not stated) | 3160 | –
Nc1c(-c2cccc(F)c2)nc2ccccc2c1C(=O)NC(c1cccc(F)c1)C1CC1 (configuration not stated) | 6.31 | –
Nc1c(-c2ccccc2)nc2ccccc2c1C(=O)NC(c1ccccc1F)C1CC1 (configuration not stated) | 5.01 | –
Nc1c(-c2ccccc2)nc2ccccc2c1C(=O)NC(c1ccccc1)C1CC1 (configuration not stated) | 5.01 | –
CCC(NC(=O)c1cc(-c2ccccc2)nc2ccccc12)c1ccccn1 (configuration not stated) | – | 5.2
CC(C)C(NC(=O)c1cc(-c2ccccc2)nc2ccccc12)c1ccccc1 (configuration not stated) | 79.4 | –
CCC(NC(=O)c1c(OC)c(-c2ccccc2)nc2ccccc12)c1ccccc1 (configuration not stated) | 6.31 | –
Nc1c(-c2ccccc2)nc2ccccc2c1C(=O)NC(c1cccc(F)c1)C1CC1 (configuration not stated) | 3.16 | –
NC(=O)C(NC(=O)c1cc(-c2ccccc2)nc2ccccc12)c1ccccc1 (configuration not stated) | 1000 | –
O=C(NC(CO)c1ccccc1)c1cc(-c2ccccc2)nc2ccccc12 (configuration not stated) | 200 | –
O=C(NC(CCO)c1ccccc1)c1cc(-c2ccccc2)nc2ccccc12 (configuration not stated) | 398 | –
CCCCCCCC(NC(=O)c1cc(-c2ccccc2)nc2ccccc12)c1ccccc1 (configuration not stated) | 5010 | –
CCC(NC(=O)c1c(N)c(-c2cccc(F)c2)nc2ccccc12)c1ccccc1 (configuration not stated) | 3.98 | –
Nc1c(-c2cccc(F)c2)nc2ccccc2c1C(=O)NC(c1ccccc1)C1CC1 (configuration not stated) | 10 | –
COC(=O)CC(NC(=O)c1cc(-c2ccccc2)nc2ccccc12)c1ccccc1 (configuration not stated) | 1000 | –
CCCCCCc1c(-c2ccccc2)nc2ccccc2c1C(=O)NC(CC)c1ccccc1 (configuration not stated) | 50.1 | –
CCCCc1c(-c2ccccc2)nc2ccccc2c1C(=O)NC(CC)c1ccccc1 (configuration not stated) | 15.8 | –
CN(C)C(=O)C(NC(=O)c1cc(-c2ccccc2)nc2ccccc12)c1ccccc1 (configuration not stated) | 501 | –

Target: T2, Neuromedin-K receptor (Homo sapiens)
Experiment: Antagonist activity against human NK3 receptor expressed in CHO cells assessed as inhibition of senktide-induced increase of intracellular calcium level at 50 uM after 10 mins by fluorescent plate-reader analysis relative to control
Format: functional, cell-based
Settings: not given
How it was run: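 hNK3R-expressing CHO cells were preincubated 10 min with test compound at 50 μM. The calcium response to 200 nM senktide was then measured and expressed as percent inhibition versus the senktide response without antagonist.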

Compound | inhibition [%]
CC(NC(=O)c1cc(-c2ccccc2)nc2ccccc12)c1ccccc1 (configuration not stated) | 61
Cc1nc(-c2ccncc2)n2c1CN(C(=O)C1Cc3ccccc3O1)CC2 (configuration not stated) | 6
Cc1ccc(-c2cc(C(=O)NC(C)c3ccccc3)c3ccccc3n2)c(C)c1 (configuration not stated) | 18
COc1cccc(-c2nc3c(NCc4ccncc4)nccc3[nH]2)c1F | 39
CCC(NC(=O)c1cc(-c2ccccc2)nc2ccccc12)c1ccccn1 (configuration not stated) | 82
Cc1ccc(CNC(=O)c2cc(-c3ccccc3)nc3ccccc23)cc1 | 21
O=C(NCc1ccc(Cl)cc1)c1cc(-c2ccc(Cl)cc2)nc2ccccc12 | 13
Cc1ccc(-c2cc(C(=O)NCCc3ccccc3)c3ccccc3n2)cc1 | 17
O=C(NCc1ccccn1)c1cc(-c2ccccc2)nc2ccccc12 | 17
Cc1ccc(-c2cc(C(=O)NCc3ccc(F)cc3)c3ccccc3n2)cc1 | 7
CCOC(=O)c1nn(C)c2c1CN(C(=O)c1cc(-c3ccccc3)nc3ccccc13)CC2 | 8
O=C(NCc1ccccc1)c1cc(-c2ccccc2)nc2ccccc12 | 30
Cc1ccc(CNC(=O)c2cc(-c3ccc(C)cc3C)nc3ccccc23)cc1 | 9
CCCN1N=C(C(=O)NC(C)c2ccccc2)C2CN(CC)CCC21 (configuration not stated) | 6
COc1ccc(-c2cc(C(=O)NC(C)c3ccccn3)c3ccccc3n2)cc1OC (configuration not stated) | 16
O=C(NCCc1ccccc1)c1cc(-c2ccccc2)nc2ccccc12 | 54
O=C(NCc1ccc(Cl)cc1)c1cc(-c2ccccc2Cl)nc2ccccc12 | 14
c1ccc(CNc2nccc3[nH]c(-c4ccccc4)nc23)cc1 | 42
Cc1cccc(-c2nc3c(NCc4ccccc4)nccc3[nH]2)c1 | 40
